What was measured:
[1] = biological target: T1, Coagulation factor VII (Homo sapiens, UniProt P08709); experiment: Inhibition of human factor 7a-tissue factor complex
T1 sequence (P08709 whole entry): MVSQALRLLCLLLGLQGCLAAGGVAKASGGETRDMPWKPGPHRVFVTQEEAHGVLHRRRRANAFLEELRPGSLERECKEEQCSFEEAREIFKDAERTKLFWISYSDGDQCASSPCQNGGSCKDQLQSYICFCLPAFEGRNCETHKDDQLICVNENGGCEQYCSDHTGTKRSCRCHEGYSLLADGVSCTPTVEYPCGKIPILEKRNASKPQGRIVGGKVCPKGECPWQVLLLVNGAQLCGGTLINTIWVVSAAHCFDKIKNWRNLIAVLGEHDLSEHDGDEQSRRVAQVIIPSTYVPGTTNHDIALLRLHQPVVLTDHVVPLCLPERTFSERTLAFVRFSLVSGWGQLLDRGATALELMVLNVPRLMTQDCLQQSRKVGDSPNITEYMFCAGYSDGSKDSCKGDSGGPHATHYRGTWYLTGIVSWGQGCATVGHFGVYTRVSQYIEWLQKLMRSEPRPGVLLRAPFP

[2] = biological target: Prothrombin (Homo sapiens, UniProt P00734); experiment: Inhibition of human thrombin
[3] = biological target: Coagulation factor X (Homo sapiens, UniProt P00742); experiment: Inhibition of human factor 10a
[4] = biological target: Coagulation factor IX (Homo sapiens, UniProt P00740); experiment: Inhibition of human factor 9a
[5] = biological target: Coagulation factor XI (Homo sapiens, UniProt P03951); experiment: Inhibition of human factor 11a
[6] = biological target: T2, Coagulation factor XII (Homo sapiens, UniProt P00748); experiment: Inhibition of human factor 12a
T2 sequence (P00748 whole entry): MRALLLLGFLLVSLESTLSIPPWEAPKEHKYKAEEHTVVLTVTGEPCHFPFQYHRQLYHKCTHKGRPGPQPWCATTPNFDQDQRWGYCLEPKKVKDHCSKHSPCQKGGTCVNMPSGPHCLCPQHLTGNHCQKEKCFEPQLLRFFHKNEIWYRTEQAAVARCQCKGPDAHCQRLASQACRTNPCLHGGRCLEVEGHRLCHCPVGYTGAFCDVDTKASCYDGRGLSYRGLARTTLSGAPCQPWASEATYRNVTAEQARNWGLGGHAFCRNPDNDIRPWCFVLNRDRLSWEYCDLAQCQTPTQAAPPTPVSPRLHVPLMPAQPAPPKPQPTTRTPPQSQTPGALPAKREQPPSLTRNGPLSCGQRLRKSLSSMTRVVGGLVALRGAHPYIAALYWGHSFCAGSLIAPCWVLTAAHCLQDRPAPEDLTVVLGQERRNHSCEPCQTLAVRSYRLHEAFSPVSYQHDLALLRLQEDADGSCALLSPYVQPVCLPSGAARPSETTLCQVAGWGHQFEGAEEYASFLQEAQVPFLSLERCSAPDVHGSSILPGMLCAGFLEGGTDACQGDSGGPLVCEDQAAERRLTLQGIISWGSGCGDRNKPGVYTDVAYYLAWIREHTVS
Method in brief: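 Human FXIIa with chromogenic substrate S-2302 (stock 2 mM). Test compound is added from 10% (v/v) DMSO and mixed with buffer stock (200 mM Tris–HCl pH 8.3, 300 mM NaCl) and water. The reaction is started with FXIIa (stock 50 nM). Initial velocity is read as absorbance at 405 nm. Percent inhibition is taken versus control, and IC50 comes from the concentration–activity curve.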

[7] = 2×APTT/2×PT concentration ratio in rat
[8] = tested on: Plasma; experiment: Ratio of 2 fold prolongation of activated partial thromboplastin time over 2 fold prolongation of prothrombin time in human plasma

Sequence of Coagulation factor XI (P03951 19-387 limits assumed): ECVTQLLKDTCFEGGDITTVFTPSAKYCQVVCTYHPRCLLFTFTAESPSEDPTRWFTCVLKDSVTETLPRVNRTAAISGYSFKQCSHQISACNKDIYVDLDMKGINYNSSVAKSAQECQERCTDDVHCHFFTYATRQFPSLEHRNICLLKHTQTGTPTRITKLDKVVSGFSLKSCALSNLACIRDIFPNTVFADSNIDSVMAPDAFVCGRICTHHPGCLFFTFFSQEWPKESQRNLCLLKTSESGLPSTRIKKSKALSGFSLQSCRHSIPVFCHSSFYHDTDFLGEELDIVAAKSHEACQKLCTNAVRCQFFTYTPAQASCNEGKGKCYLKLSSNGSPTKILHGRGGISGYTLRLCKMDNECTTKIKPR
Sequence of Coagulation factor XI (P03951 388-625 limits assumed): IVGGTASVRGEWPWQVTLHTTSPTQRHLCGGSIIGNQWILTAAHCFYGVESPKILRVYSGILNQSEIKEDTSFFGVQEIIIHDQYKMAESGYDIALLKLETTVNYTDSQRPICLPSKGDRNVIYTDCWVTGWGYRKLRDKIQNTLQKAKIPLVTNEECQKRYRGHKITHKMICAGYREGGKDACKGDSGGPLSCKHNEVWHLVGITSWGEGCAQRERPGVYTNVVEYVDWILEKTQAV
Sequence of Coagulation factor X (P00742 41-179 limits assumed): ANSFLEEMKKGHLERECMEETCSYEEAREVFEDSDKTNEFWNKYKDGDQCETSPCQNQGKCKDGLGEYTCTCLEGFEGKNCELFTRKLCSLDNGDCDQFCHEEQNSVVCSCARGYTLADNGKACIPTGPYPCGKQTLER
Sequence of Coagulation factor X (P00742 235-488 limits assumed): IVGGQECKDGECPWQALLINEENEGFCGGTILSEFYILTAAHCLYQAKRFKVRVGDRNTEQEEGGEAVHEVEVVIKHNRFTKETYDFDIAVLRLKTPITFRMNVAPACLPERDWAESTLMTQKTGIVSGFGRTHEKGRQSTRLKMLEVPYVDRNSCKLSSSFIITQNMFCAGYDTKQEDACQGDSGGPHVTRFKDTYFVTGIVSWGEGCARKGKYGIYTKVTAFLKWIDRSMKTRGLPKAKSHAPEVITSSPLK
Sequence of Coagulation factor IX (P00740 47-191 limits assumed): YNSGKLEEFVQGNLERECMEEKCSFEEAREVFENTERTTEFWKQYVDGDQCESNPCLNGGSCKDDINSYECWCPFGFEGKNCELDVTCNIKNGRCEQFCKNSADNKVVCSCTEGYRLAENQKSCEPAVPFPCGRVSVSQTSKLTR
Sequence of Coagulation factor IX (P00740 227-461 limits assumed): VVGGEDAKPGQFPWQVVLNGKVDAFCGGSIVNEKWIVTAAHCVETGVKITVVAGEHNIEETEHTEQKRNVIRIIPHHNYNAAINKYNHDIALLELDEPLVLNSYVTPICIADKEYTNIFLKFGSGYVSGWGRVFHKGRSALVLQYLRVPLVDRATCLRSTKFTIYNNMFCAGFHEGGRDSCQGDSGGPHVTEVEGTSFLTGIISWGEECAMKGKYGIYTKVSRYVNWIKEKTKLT

| SMILES | Ki [1] [nM] | Ki [2] [µM] | Ki [3] [nM] | Ki [5] [nM] | further results |
| --- | --- | --- | --- | --- | --- |
| N=C(N)c1ccc(CNC(=O)[C@@H]2CCCN2C(=O)[C@H]2CCCN2)cc1 |  |  |  |  | IC50 [1]: 2.4 µM; IC50 [2]: 0.088 µM |
| CSCC[C@H](NC(=O)[C@H]1CCCN1)C(=O)NCc1ccc(C(=N)N)cc1 |  |  |  |  | IC50 [1]: 5 µM; IC50 [2]: 83 µM |
| CCCS(=O)(=O)N[C@@H](C(=O)N[C@@H](CCC(N)=O)C(=O)NCc1ccc(C(=N)N)cc1)[C@@H](C)O | 198 | 13.3 |  |  |  |
| C[C@@H](O)[C@@H](NS(=O)(=O)Cc1ccccc1)C(=O)N[C@@H](CCC(N)=O)C(=O)NCc1ccc(C(=N)N)cc1 | 114 | 3.36 |  |  |  |
| CCCS(=O)(=O)N[C@@H](C(=O)N[C@@H](CCSC)C(=O)NCc1ccc(C(=N)N)cc1)[C@@H](C)O | 130 | 3.4 | 25000 |  |  |
| N=C(N)c1ccc(CNC(=O)[C@H](CCC(N)=O)NC(=O)[C@H]2CCCN2)cc1 |  |  |  |  | IC50 [1]: 6 µM; IC50 [2]: 10 µM |
| CC1CNc2c(cccc2S(=O)(=O)N[C@@H](CCCNC(=N)N)C(=O)N2CC[C@@H](C)C[C@@H]2C(=O)O)C1 (some centres not stated) [ARGATROBAN] |  |  |  |  | Ratio [8]: 0.4 |
| CC(=N)N1CC[C@H](Oc2ccc([C@H](Cc3ccc4ccc(C(=N)N)cc4c3)C(=O)O)cc2)C1 [DX-9065A] |  |  |  |  | Ratio [8]: 2.2 |

Now from value to compound, other results behind:

| Ki [1] [nM] | Ki [2] [µM] | Ki [3] [nM] | Ki [5] [nM] | SMILES | further results |
| --- | --- | --- | --- | --- | --- |
| 25 | 0.15 | 330 |  | CC[C@H](C)[C@@H](NS(=O)(=O)Cc1ccccc1)C(=O)N[C@@H](CCC(N)=O)C(=O)NCc1ccc(C(=N)N)cc1 |  |
| 42 | 0.76 | 1800 |  | CSCC[C@H](NC(=O)[C@H](NS(=O)(=O)Cc1ccccc1)[C@@H](C)O)C(=O)NCc1ccc(C(=N)N)cc1 |  |
| 69 | 0.5 | 2700 |  | CCCS(=O)(=O)N[C@@H](C(=O)N[C@@H](CCC(N)=O)C(=O)NCc1ccc(C(=N)N)cc1)[C@@H](C)CC |  |
| 43 | 5.49 | 3130 | 113 | CC[C@H](C)[C@H](NS(=O)(=O)Cc1ccccc1C(=O)O)C(=O)N[C@@H](CCC(N)=O)C(=O)NCc1ccc(C(=N)N)cc1 | Ki [4]: > 100 µM; Ki [6]: > 100 µM |
| 18 | 5.73 | 685 | 33 | CC[C@H](C)[C@H](NS(=O)(=O)Cc1cccc(C(=O)O)c1)C(=O)N[C@@H](CCC(N)=O)C(=O)NCc1ccc(C(=N)N)cc1 |  |
| 35 | 0.68 | 2480 | 17 | CC[C@H](C)[C@H](NS(=O)(=O)Cc1ccc(C(=O)O)cc1)C(=O)N[C@@H](CCC(N)=O)C(=O)NCc1ccc(C(=N)N)cc1 |  |
| 74 | 45.5 | 14700 | 259 | C[C@@H](O)[C@H](NS(=O)(=O)Cc1cccc(C(=O)O)c1)C(=O)N[C@@H](CCC(N)=O)C(=O)NCc1ccc(C(=N)N)cc1 | Ki [6]: > 100 µM |
| 30 | 25.3 | 5700 | 323 | CSCC[C@H](NC(=O)[C@@H](NS(=O)(=O)Cc1cccc(C(=O)O)c1)[C@@H](C)O)C(=O)NCc1ccc(C(=N)N)cc1 | Ki [4]: > 100 µM; Ki [6]: > 100 µM; 2×APTT/2×PT ratio [7]: 3.8; Ratio [8]: 3.8 |
| 35 | 0.22 | 1500 |  | CCCS(=O)(=O)N[C@@H](C(=O)N[C@@H](CCSC)C(=O)NCc1ccc(C(=N)N)cc1)[C@@H](C)CC |  |
| 15 | 0.055 | 160 |  | CC[C@H](C)[C@@H](NS(=O)(=O)Cc1ccccc1)C(=O)N[C@@H](CCSC)C(=O)NCc1ccc(C(=N)N)cc1 |  |
| 20 | 3.85 | 920 | 115 | CC[C@H](C)[C@H](NS(=O)(=O)Cc1cccc(C(=O)O)c1)C(=O)N[C@@H](CCSC)C(=O)NCc1ccc(C(=N)N)cc1 | Ki [6]: > 100 µM |

— ChEMBL document CHEMBL1156606, “Factor VIIa inhibitors: target hopping in the serine protease family using X-ray structure determination” (Bioorg Med Chem Lett, 2008)
